Reference: paper PMC4656071 (Biochemical pharmacology, 2015)

How the values were obtained:
sEH = settings: cited from earlier work
[1] = assay type: in vitro ADME, rat, human; settings: incubated in vitro without NADPH
[2] = 5 mg/kg for mouse and rat, 0.3 mg/kg for dog; cited from earlier work
[3] = Blood level-time course of AEPU and its metabolites after oral dosing in mice; assay type: in vivo, male swiss webster mice
CYP3A4 = assay: Recombinant human CYPs incubation, CYP3A4; assay type: in vitro ADME; settings: 1 μM AEPU, 20 pmol/ml CYP, 30 min
How it was run: (§1)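 Recombinant human CYPs (20 pmol/ml) with 1 μM test compound in 100 mM sodium phosphate pH 7.4, preincubated 5 min at 37 °C. NADPH-generating system added; incubated 0 and 30 min. Stopped with 200 nM internal standard in methanol; LC-MS/MS. Metabolites compared as response-area ratio to internal standard.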

CYP2D6 = assay: Recombinant human CYPs incubation, CYP2D6; assay type: in vitro ADME; settings: 1 μM AEPU, 20 pmol/ml CYP, 30 min
How it was run: as §1

[4] = animal models; cited from earlier work
CYP 3A4 = assay type: in vitro ADME, human; settings: 10 uM ketoconazole, 30 min, 37°C
Human sEH = target: T1, Human sEH (Homo sapiens, UniProt P34913); assay: sEH activity assay; assay type: biochemical; settings: fluorescent assay for sEH inhibition, from Table 3 (human and mouse sEH)
T1 sequence (P34913 1-555): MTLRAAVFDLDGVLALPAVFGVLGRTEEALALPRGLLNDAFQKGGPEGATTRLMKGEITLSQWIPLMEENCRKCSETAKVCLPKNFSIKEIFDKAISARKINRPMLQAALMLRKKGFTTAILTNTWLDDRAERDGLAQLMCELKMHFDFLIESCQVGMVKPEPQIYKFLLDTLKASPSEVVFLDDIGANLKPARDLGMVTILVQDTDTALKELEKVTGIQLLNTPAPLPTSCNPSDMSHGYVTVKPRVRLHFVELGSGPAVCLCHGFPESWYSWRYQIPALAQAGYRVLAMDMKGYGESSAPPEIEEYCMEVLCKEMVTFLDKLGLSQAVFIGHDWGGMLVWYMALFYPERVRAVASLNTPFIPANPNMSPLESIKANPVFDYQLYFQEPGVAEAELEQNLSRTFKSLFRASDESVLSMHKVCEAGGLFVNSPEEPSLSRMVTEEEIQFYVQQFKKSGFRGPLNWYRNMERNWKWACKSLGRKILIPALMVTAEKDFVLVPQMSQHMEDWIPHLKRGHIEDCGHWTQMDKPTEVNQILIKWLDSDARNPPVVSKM

[5] = In vivo metabolism study of AEPU, rat urine by LC-MS; design: species or system rat (Sprague Dawley); settings: rats, oral 10 mg/kg AEPU, urine 24 h after treatment

For `O=C(O)CCCNC(=O)NC12CC3CC(CC(C3)C1)C2` [4-(3-adamantan-1-yl-ureido)butanoic acid], the “inhibitory potency on sEH (in words)” value (sEH) is given as “very weak”.

In the case of `CCOCCOCCOCCCCCNC(=O)NC12CC3CC(CC(C3)C1)C2` [AEPU, 1-adamantan-1-yl-3-(5-(2-(2-ethoxyethoxy)ethoxy)pentyl)urea], the “metabolite formation in vitro without NADPH” value [1] is given as “failed to generate metabolites”, the “area under curve after oral administration, comparison of species” value [2] is given as “largest area under curve for dog, and then rat, while under detection limitation for mouse” and the “metabolism in vivo (in words)” value ([3]; oral 10 mg/kg, multiple metabolites observed after 30 minutes) is given as “metabolized rapidly”. For the same compound, the “role of CYP3A4 in the in vitro metabolism of AEPU” value (CYP3A4) was “major enzyme”, the “role of CYP2D6 in the in vitro metabolism of AEPU” value (CYP2D6) was “minor enzyme” and the “blood level of AEPU through the whole time course” value [4] was “undetectable”. For the same compound, the “metabolism of AEPU in human liver S9 fraction with ketoconazole” value (CYP 3A4) was “ceased”.

With `CCOCCOCCOCCCCCNC(=O)NC12CC3CC(CC(O)(C3)C1)C2` [M2] the “potency lower compared to AEPU” value (Human sEH) was 30–100 fold.

In the case of `O=C(O)CCNC(=O)NC12CC3CC(CC(C3)C1)C2` [M15, 3-(3-adamantyl-ureido)-propanoic acid], the “blood level 6 hours post administration” value ([3]; oral 10 mg/kg AEPU, mouse whole blood, 6 hours) is reported as “under the detection limitation” and the “occurrence in rat urine” value [5] is reported as “major metabolite”.
